Results published in ChEMBL document CHEMBL2010803, “Novel NSAID 1-acyl-4-cycloalkyl/arylsemicarbazides and 1-acyl-5-benzyloxy/hydroxy carbamoylcarbazides as potential anticancer agents and antioxidants” (Eur J Med Chem, 2012).
pIC50: −log10 of the molar value. Calls of active or inactive are those of the source.

What was measured:
[1] = test system: Human immunodeficiency virus 1; test: Antiviral activity against HIV1 3B infected in human CEM cells assessed as inhibition of virus-induced CEM giant cell formation at 0.32 to 100 uM after 4 days; type: functional, organism-based; details: CCRF-CEM
How it was run: (§1)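 CEM cells (~3 × 10^5 cells/cm³) exposed to 100 CCID50/ml of virus and seeded into wells holding compound dilutions. Incubated 4 days at 37 °C, then giant cell formation examined microscopically.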

[2] = test system: Human immunodeficiency virus 2; test: Antiviral activity against HIV2 ROD infected in human CEM cells assessed as inhibition of virus-induced CEM giant cell formation at 0.32 to 100 uM after 4 days; type: functional, organism-based; details: ISOLATE ROD, CCRF-CEM; how it was run: as §1
HeLa = test: Cytostatic activity against human HeLa cells after 3 days by coulter counter analysis; type: functional, cell-based; details: 72 h
How it was run: (§2)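 300,000–500,000 cells/ml mixed 1:1 with compound dilutions and incubated at 37 °C for 2 days (L1210) or 3 days (CEM, HeLa). Cell number counted with a Coulter counter; HeLa trypsinized before counting.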

Coxsackievirus B4 [3] = test: Antiviral activity against Coxsackievirus B4 infected in human cervix carcinoma cells assessed as inhibition of virus-induced cytopathic effect at 0.32 to 100 uM; type: functional, organism-based
How it was run: (§3)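 Confluent cell cultures were infected with 100 CCID50 of virus in the presence of test compound at 100, 40, 8, 1.6 and 0.32 μM. Cytopathic effect was scored once it was complete in untreated infected controls.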

Punta Toro virus = test: Antiviral activity against Punta Toro virus infected in african green monkey Vero cells assessed as inhibition of virus-induced cytopathic effect at 0.32 to 100 uM; type: functional, organism-based; how it was run: as §3
Vaccinia virus = test: Antiviral activity against Vaccinia virus infected in human lung fibroblast assessed as inhibition of virus-induced cytopathic effect at 0.32 to 100 uM; type: functional, organism-based; details: Orthopoxvirus vaccinia
Human alphaherpesvirus 1 = test: Antiviral activity against HSV1 KOS infected in human lung fibroblast assessed as inhibition of virus-induced cytopathic effect at 0.32 to 100 uM; type: functional, organism-based; how it was run: as §3
[4] = test system: Radical scavenging activity; test: Antioxidant activity assessed as DPPH free radical scavenging activity at 100 uM after 20 mins by spectrophotometric analysis; type: functional
How it was run: (§4)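 0.05 mM DPPH in absolute ethanol mixed with an equal volume of compound in DMSO (final 100 μM). Shaken and left 20 or 60 min, then absorbance read at 517 nm and percent activity calculated. Three replicates, averaged.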

Feline coronavirus = test: Antiviral activity against Feline coronavirus infected in feline CRFK cells assessed as inhibition of virus-induced cytopathic effect at 0.32 to 100 uM; type: functional, organism-based; how it was run: as §3
Felid alphaherpesvirus 1 = test: Antiviral activity against Feline herpesvirus infected in feline CRFK cells assessed as inhibition of virus-induced cytopathic effect at 0.32 to 100 uM; type: functional, organism-based; how it was run: as §3
[5] = test system: Vesicular stomatitis virus; test: Antiviral activity against Vesicular stomatitis virus infected in human cervix carcinoma cells assessed as inhibition of virus-induced cytopathic effect at 0.32 to 100 uM; type: functional, organism-based
How it was run: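 Confluent human cervix carcinoma (HeLa) cultures received 100 CCID50 of VSV together with the compound at 100, 40, 8, 1.6 or 0.32 μM. Cytopathicity was read at the point of full CPE in infected, untreated control wells.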

Human respirovirus 3 = test: Antiviral activity against Parainfluenza virus 3 infected in african green monkey Vero cells assessed as inhibition of virus-induced cytopathic effect at 0.32 to 100 uM; type: functional, organism-based; how it was run: as §3
[6] = test system: Vesicular stomatitis virus; test: Antiviral activity against VSV infected in human lung fibroblast assessed as inhibition of virus-induced cytopathic effect at 0.32 to 100 uM; type: functional, organism-based
L1210 = test: Cytostatic activity against mouse L1210 cells after 2 days by coulter counter analysis; type: functional, cell-based; details: L1210, 48 h; how it was run: as §2
[7] = Antioxidant activity assessed as inhibition of AAPH-induced linoleic acid lipid peroxidation by measuring conjugated diene hydroperoxide level; type: functional; design: concentration or dose not given beside the values; details: dose or concentration not given here
How it was run: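 Linoleic acid sodium salt (10 μL of 16 mM) in 0.05 M phosphate buffer pH 7.4 at 37 °C. Oxidation started under air with 50 μL of 40 mM AAPH. Conjugated diene hydroperoxide formation followed as absorbance rise at 234 nm; control contains the same DMSO level. At least triplicate.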

Glycine max = test: Inhibition of soybean LOX assessed as conversion of sodium linoleate to 13- hydroperoxylinoleic acid at 100 uM
Influenza B virus = test: Antiviral activity against Influenza B virus infected in MDCK cells assessed as inhibition of virus-induced cytopathic effect at 0.32 to 100 uM; type: functional, organism-based
How it was run: (§5)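 Confluent MDCK monolayers were infected in the presence of the compound at 100, 40, 8, 1.6 and 0.32 μM. Viral cytopathicity was scored once it was complete in untreated infected control cultures.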

Influenza A virus [8] = test: Antiviral activity against Influenza A virus H1N1 infected in MDCK cells assessed as inhibition of virus-induced cytopathic effect at 0.32 to 100 uM; type: functional, organism-based; how it was run: as §5
Influenza A virus [9] = test: Antiviral activity against Influenza A virus H3N2 infected in MDCK cells assessed as inhibition of virus-induced cytopathic effect at 0.32 to 100 uM; type: functional, organism-based; how it was run: as §5
NCI-H460 = test: Cytostatic activity against human NCI-H460 cells after 72 hrs by MTT assay; type: functional, cell-based; details: NCI-H460, 72 h
How it was run: (§6)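 Monolayers in DMEM with 10% FBS, 2 mM L-glutamine and penicillin/streptomycin, 37 °C, 5% CO2. Seeded at 1–3 × 10^4 cells/ml, then compound added in tenfold dilutions (10⁻⁸–10⁻⁴ M) for 72 h. MTT read at 570 nm; percent growth taken against time-zero and untreated controls. IC50 by linear regression; quadruplicate, at least two experiments.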

[10] = test system: Mammalian orthoreovirus 1; test: Antiviral activity against Reovirus-1 infected in african green monkey Vero cells assessed as inhibition of virus-induced cytopathic effect at 0.32 to 100 uM; type: functional, organism-based; how it was run: as §3
[11] = test system: Respiratory syncytial virus; test: Antiviral activity against RSV infected in human cervix carcinoma cells assessed as inhibition of virus-induced cytopathic effect at 0.32 to 100 uM; type: functional, organism-based; how it was run: as §3
[12] = test system: Radical scavenging activity; test: Antioxidant activity assessed as DPPH free radical scavenging activity at 100 uM after 60 mins by spectrophotometric analysis; type: functional; how it was run: as §4
MCF7 = test: Cytostatic activity against human MCF7 cells after 72 hrs by MTT assay; type: functional, cell-based; details: MCF7, 72 h; how it was run: as §6
Human alphaherpesvirus 2 = test: Antiviral activity against HSV2 G infected in human lung fibroblast assessed as inhibition of virus-induced cytopathic effect at 0.32 to 100 uM; type: functional, organism-based; details: strain G; how it was run: as §3
CCRF-CEM = test: Cytostatic activity against human CEM cells after 3 days by coulter counter analysis; type: functional, cell-based; details: 72 h; how it was run: as §2
HCT-116 = test: Cytostatic activity against human HCT116 cells after 72 hrs by MTT assay; type: functional, cell-based; details: HCT-116, 72 h; how it was run: as §6
Sindbis virus = test: Antiviral activity against Sindbis virus infected in african green monkey Vero cells assessed as inhibition of virus-induced cytopathic effect at 0.32 to 100 uM; type: functional, organism-based; how it was run: as §3
Coxsackievirus B4 [13] = test: Antiviral activity against Coxsackievirus B4 infected in african green monkey Vero cells assessed as inhibition of virus-induced cytopathic effect at 0.32 to 100 uM; type: functional, organism-based; how it was run: as §3

CC(C(=O)NN)c1cccc(Cc2ccccc2)c1 (configuration not stated)
inactive: inhibition [1] | inhibition [2] | inhibition (Coxsackievirus B4 [3]) | inhibition (Punta Toro virus) | inhibition (Vaccinia virus) | inhibition (Human alphaherpesvirus 1) | Activity [4] | inhibition (Feline coronavirus) | inhibition (Felid alphaherpesvirus 1) | inhibition [5] | inhibition (Human respirovirus 3) | inhibition [6] | inhibition (Influenza B virus) | inhibition (Influenza A virus [8]) | inhibition (Influenza A virus [9]) | inhibition [10] | inhibition [11] | Activity [12] | inhibition (Human alphaherpesvirus 2) | inhibition (Sindbis virus) | inhibition (Coxsackievirus B4 [13])
10%: inhibition (Glycine max)
3.67: pIC50 (L1210)
3.82: pIC50 (CCRF-CEM)
< 4.00: pIC50 (NCI-H460) | pIC50 (MCF7) | pIC50 (HCT-116)
6%: inhibition [7]
3.85: pIC50 (HeLa)

CC(C)Cc1ccc(C(C)C(=O)NNC(=O)NNC(=O)NO)cc1 (configuration not stated)
inactive: inhibition [1] | inhibition [2] | inhibition (Coxsackievirus B4 [3]) | inhibition (Punta Toro virus) | inhibition (Vaccinia virus) | inhibition (Human alphaherpesvirus 1) | inhibition (Feline coronavirus) | inhibition (Felid alphaherpesvirus 1) | inhibition [5] | inhibition (Human respirovirus 3) | inhibition [6] | inhibition (Glycine max) | inhibition (Influenza B virus) | inhibition (Influenza A virus [8]) | inhibition (Influenza A virus [9]) | inhibition [10] | inhibition [11] | inhibition (Human alphaherpesvirus 2) | inhibition (Sindbis virus) | inhibition (Coxsackievirus B4 [13])
15%: inhibition [7]
46%: Activity [12]
< 4.00: pIC50 (NCI-H460) | pIC50 (MCF7) | pIC50 (HCT-116)
< 3.60: pIC50 (HeLa) | pIC50 (L1210) | pIC50 (CCRF-CEM)
24%: Activity [4]

CC(C)Cc1ccc(C(C)C(=O)NN)cc1 (configuration not stated)
8%: inhibition (Glycine max)
1%: Activity [12]
3.77: pIC50 (L1210)
inactive: inhibition [1] | inhibition [2] | inhibition (Coxsackievirus B4 [3]) | inhibition (Punta Toro virus) | inhibition (Vaccinia virus) | inhibition (Human alphaherpesvirus 1) | Activity [4] | inhibition (Feline coronavirus) | inhibition (Felid alphaherpesvirus 1) | inhibition [5] | inhibition (Human respirovirus 3) | inhibition [6] | inhibition (Influenza B virus) | inhibition (Influenza A virus [8]) | inhibition (Influenza A virus [9]) | inhibition [10] | inhibition [11] | inhibition (Human alphaherpesvirus 2) | inhibition (Sindbis virus) | inhibition (Coxsackievirus B4 [13])
< 4.00: pIC50 (NCI-H460) | pIC50 (MCF7) | pIC50 (HCT-116)
3.89: pIC50 (HeLa)
6%: inhibition [7]
3.83: pIC50 (CCRF-CEM)
